The source of these data is ChEMBL document CHEMBL1143679, “Anti-inflammatory thiazine alkaloids isolated from the New Zealand ascidian Aplidium sp.: inhibitors of the neutrophil respiratory burst in a model of gouty arthritis” (J Nat Prod, 2007).

Molecules are shown by their SMILES. Activity calls are given as the source filed them.

One assay has as its system HL-60. The assay can be described thus: Antiproliferative activity against human HL60 cells after 48 hrs by MTT assay. To be noted: HL-60, 48 h. For orientation: Formazan colour is commonly taken as a measure of viable cells.
For the next assay, the system named is Neutrophil. Put plainly: Inhibition of PMA-stimulated superoxide production in human neutrophils. The class given is functional, cell-based. The procedure, abridged:
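Neutrophils in HBSS, 1 × 10⁶ cells/well, preincubated 30 min with graded compound concentrations (HBSS, 1% v/v DMSO). WST-1 added (final 0.35 mM), then PMA (final 0.295 µM). Dye reduction read in real time at 450 nm for 20 min at 37 °C. Rate compared with buffer-treated cells; AI50 is the concentration giving 50% inhibition.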

Assay [1] has as its system Mus musculus. The assay can be described thus: Inhibition of superoxide production in peritoneal neutrophils of C57BL/6 gouty mouse at 25.6 umol/kg, po after 4 hrs relative to monosodium urate. Type of assay: functional. To be noted: C57BL/6, po. The essentials: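 Male C57BL/6 mice, 8–12 weeks, received MSU crystals (3 mg in 500 µL PBS pH 7.4) ip, with oral gavage of compound (25.6 µmol/kg) at the same time. PBS-gavaged controls; colchicine given sc at 5 µmol/kg. After 4 h, peritoneal lavage with heparinized PBS. Cells adjusted to 1 × 10⁶ neutrophils/mL; PMA-triggered WST-1 reduction measured per million neutrophils, relative to MSU-only mice.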

Assay [2] is described as follows: Inhibition of superoxide production by xanthine/xanthine oxidase method. The class given is functional. The essentials: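 Cell-free enzyme assay. Graded compound dilutions were prepared in 0.1 M Tris pH 7.4, 0.2 mM EDTA, 1% v/v DMSO. Final WST-1 0.35 mM, xanthine 2.38 mM and xanthine oxidase 15 mU/mL. Absorbance at 450 nm was read in real time for 20 min at 37 °C. The rate was compared with buffer controls, and the 50% inhibitory concentration was reported.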

Assay [3] concerns Mus musculus. The assay can be described thus: Inhibition of urate-induced neutrophil recruitment into peritoneal cavity in mouse at 25 umol/kg. Type of assay: functional. The procedure, abridged: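 In the ip MSU (3 mg) mouse model with oral gavage dosing, peritoneal lavage was taken at 4 h. Total cells were counted. A cytocentrifuged aliquot was stained with Diff-Quick, and the neutrophil percentage was scored microscopically by standard histological criteria.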

Consider `COC(=O)c1ccc2cccc(O)c2n1`, for which the half-maximal inhibitory concentration (IC50) with HL-60 worked out at 96.9 µM; in the assay with Neutrophil it was 277 µM.
Taken in the same sequence, the figures for `COC(=O)c1ccc2c(n1)C(=O)C=CC2=O` were 4.11 µM and 1.75 µM.
In the assay on Mus musculus [1], `O=C(O)c1ccc2c(n1)C(=O)C1=C(C2=O)S(=O)(=O)CCN1` [ACIDIATHIAZONE A] registered an inhibition in vivo at 25.6 µmol/kg of 23%. Besides, inhibition in assay [2] was half-maximal at 55.9 µM (IC50). In addition, the outcome in the assay with Mus musculus [3] was inactive.
In turn, `Oc1ncnc2[nH]ncc12` [ALLOPURINOL] came in with an IC50 in assay [2] of 42.2 µM.
Regarding `COC(=O)c1ccc2c(n1)C(=O)C1=C(C2=O)S(=O)(=O)CCN1` [ASCIDIATHIAZONE A METHYL ESTER], the inhibition in vivo at 25.6 µmol/kg in the assay on Mus musculus [1] was 84%. Further, the IC50 in assay [2] was 18.2 µM. In the assay on Mus musculus [3], this compound came in with an inhibition in vivo at 25 µmol/kg of 60%.
Take `O=C(O)c1ccc2c(n1)C(=O)C1=C(NC=CS1(=O)=O)C2=O` [ASCIDIATHIAZONE B]: the IC50 in the assay on HL-60 was determined as 16.7 µM; in assay [2], 17.9 µM; in the assay on Neutrophil, 0.44 µM. The compound further displayed an inhibition in vivo at 25.6 µmol/kg in the assay with Mus musculus [1] of 59%. Also, in the assay with Mus musculus [3], the result was inactive.
The compound `CN(Cc1cnc2nc(N)nc(N)c2n1)c1ccc(C(=O)N[C@@H](CCC(=O)O)C(=O)O)cc1` [METHOTREXATE] displayed a half-inhibitory concentration (IC50) in the assay on HL-60 of 0.00692 µM.

What is called IC50 is the concentration that inhibits the measured activity by half. Higher therefore signals a need for much substance. One may read the inhibition in vivo as the relative decrease from the control value, in per cent. Lower therefore signals little suppression.
